Laboratory results reported in ChEMBL document CHEMBL1145845, “Acetogenins as selective inhibitors of the human ovarian 1A9 tumor cell line” (2003).
Values after ≈ are worked out from the molar mass of the structure shown. One block for each compound: values may come before it. Active and inactive are the calls of the source.

Key:
[1] = system: KB; test: Effective dose required for inhibitory activity against KB-VIN human tumor cell line.; assay type: functional; settings: read-out: ED50 (the source's name)
Method in brief: (§1)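 Human tumor lines were grown in RPMI-1640 with 25 mM HEPES, 0.25% sodium bicarbonate, 10% FBS and 100 µg/mL kanamycin. KB-VIN is a vincristine-resistant KB subline, and PTX10 is a 1A9 subline with mutated β-tubulin. Trypsinized cells (1500–7500/well) got compound from DMSO stock for 3 days continuous. Cells were fixed with cold 50% TCA, stained with 0.4% SRB, and read at 562 nm. ED50 is the 50% growth-reduction concentration; not active means ≤5% inhibition at the top concentration.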

[2] = system: MCF7; test: Effective dose required for inhibitory activity against MCF-7 human tumor cell line.; assay type: functional; settings: read-out: ED50 (the source's name); method in brief: as §1
[3] = system: SK-MEL-2; test: Effective dose required for inhibitory activity against SK-MEL-2 human tumor cell line; Not active; assay type: functional, cell-based; method in brief: as §1
[4] = system: PC-3; test: Effective dose required for inhibitory activity against PC-3 human tumor cell line.; assay type: functional; settings: read-out: ED50 (the source's name); method in brief: as §1
[5] = system: A549; test: Effective dose required for inhibitory activity against A549 human tumor cell line.; assay type: functional; settings: read-out: ED50 (the source's name); method in brief: as §1
[6] = system: HCT-8; test: Effective dose required for inhibitory activity against HCT-8 human tumor cell line.; assay type: functional; settings: read-out: ED50 (the source's name); method in brief: as §1
[7] = system: 1A9/ptx-10; test: Percent inhibition against PTX10 human tumor cell line at >10 ug/mL; assay type: functional
[8] = system: CAKI-1; test: Effective dose required for inhibitory activity against CAK1 human tumor cell line; assay type: functional; settings: read-out: ED50 (the source's name); method in brief: as §1
[9] = system: 1A9; test: Effective dose required for inhibitory activity against 1A9 human tumor cell line.; assay type: functional; settings: read-out: ED50 (the source's name); method in brief: as §1
[10] = system: HOS; test: Effective dose required for inhibitory activity against HOS human tumor cell line.; assay type: functional; settings: read-out: ED50 (the source's name); method in brief: as §1
[11] = system: KB; test: Effective dose required for inhibitory activity against KB human tumor cell line.; assay type: functional; settings: read-out: ED50 (the source's name); method in brief: as §1
[12] = system: HOS; test: Effective dose required for inhibitory activity against HOS human tumor cell line; Not active; assay type: functional, cell-based; method in brief: as §1
[13] = system: CAKI-1; test: Effective dose required for inhibitory activity against CAK1 human tumor cell line; Not active; assay type: functional, cell-based; method in brief: as §1
[14] = system: SK-MEL-2; test: Effective dose required for inhibitory activity against SK-MEL-2 human tumor cell line.; assay type: functional; settings: read-out: ED50 (the source's name); method in brief: as §1
[15] = system: 1A9/ptx-10; test: Effective dose required for inhibitory activity against PTX10 human tumor cell line; assay type: functional; settings: read-out: ED50 (the source's name); method in brief: as §1

Compound: CCCCCC[C@@H](O)CCC[C@H](O)[C@@H]1CC[C@@H]([C@H](O)CC[C@@H](O)[C@@H]2CC[C@@H](CCCCCCCCCC3=C[C@@H](C)OC3=O)O2)O1 [Squamostatin-A]
EC50 [1]: > 20 µg/mL | EC50 [2]: 8 µg/mL (≈ 12.5 µM) | NA [3]: inactive | EC50 [4]: > 20 µg/mL | EC50 [5]: > 20 µg/mL | EC50 [6]: > 20 µg/mL | Inhibition [7]: 40% | EC50 [8]: > 20 µg/mL | EC50 [9]: 8.7 ng/mL (≈ 0.0136 µM) | EC50 [10]: > 20 µg/mL | EC50 [11]: > 20 µg/mL

Compound: CCCCCCCCCCCC[C@H](O)[C@@H]1CC[C@@H]([C@@H](O)CCCCC(=O)CCCCCC2CC(CC(C)=O)C(=O)O2)O1 (stereo partly specified) [ISOANNONACINONE]
EC50 [1]: > 20 µg/mL | EC50 [2]: > 20 µg/mL | NA [3]: inactive | NA [12]: inactive | EC50 [4]: > 20 µg/mL | EC50 [5]: > 20 µg/mL | NA [13]: inactive | EC50 [6]: > 20 µg/mL | Inhibition [7]: 19% | EC50 [9]: 2200 ng/mL (≈ 3.7 µM) | EC50 [11]: > 20 µg/mL

EC50 [1]: > 20 µg/mL | EC50 [2]: 11.5 µg/mL (≈ 19.3 µM) | EC50 [4]: > 20 µg/mL | EC50 [5]: > 20 µg/mL | EC50 [6]: > 20 µg/mL | EC50 [14]: > 20 µg/mL | EC50 [8]: > 20 µg/mL | EC50 [9]: 70 ng/mL (≈ 0.117 µM) | EC50 [10]: > 20 µg/mL | EC50 [11]: > 20 µg/mL
Compound: CCCCCCCCCCCCC(O)C(O)CCC(O)[C@H]1CC[C@H](CCCCCCC[C@@H](O)CC2=C[C@H](C)OC2=O)O1 (stereo partly specified)
Inhibition [7]: 37%

Compound: CCCCCCCCCCCC[C@@H](O)[C@H]1CC[C@H]([C@H](O)CCCCC(=O)CCCCCCCC2=C[C@H](C)OC2=O)O1
EC50 [1]: > 20 µg/mL | EC50 [2]: 9.5 µg/mL (≈ 16.4 µM) | NA [12]: inactive | EC50 [4]: > 20 µg/mL | EC50 [5]: > 20 µg/mL | NA [13]: inactive | EC50 [6]: > 20 µg/mL | Inhibition [7]: 31% | EC50 [14]: > 20 µg/mL | EC50 [9]: 760 ng/mL (≈ 1.31 µM) | EC50 [11]: > 20 µg/mL

Compound: CCCCCCCCCCCCCC[C@@H](O)[C@H]1CC[C@H]([C@H](O)CCC(O)CCCCCCCC2=C[C@H](C)OC2=O)O1 (stereo partly specified)
EC50 [1]: > 20 µg/mL | EC50 [2]: 9 µg/mL (≈ 15.5 µM) | EC50 [4]: 16.8 µg/mL (≈ 28.9 µM) | EC50 [5]: 20 µg/mL (≈ 34.4 µM) | EC50 [6]: 20 µg/mL (≈ 34.4 µM) | Inhibition [7]: 43% | EC50 [14]: > 20 µg/mL | EC50 [8]: > 20 µg/mL | EC50 [9]: 810 ng/mL (≈ 1.39 µM) | EC50 [10]: > 20 µg/mL | EC50 [11]: 17.3 µg/mL (≈ 29.8 µM)

Compound: CCCCCCCCCCCC[C@@H](O)[C@H]1CC[C@H]([C@H](O)CCCCC(=O)CCCCC[C@@H](O)CC2=C[C@H](C)OC2=O)O1 [ANNONACINONE]
EC50 [1]: > 20 µg/mL | EC50 [2]: 11.5 µg/mL (≈ 19.3 µM) | EC50 [4]: > 20 µg/mL | EC50 [5]: > 20 µg/mL | EC50 [6]: > 20 µg/mL | Inhibition [7]: 36% | EC50 [14]: > 20 µg/mL | EC50 [8]: > 20 µg/mL | EC50 [9]: 740 ng/mL (≈ 1.24 µM) | EC50 [10]: > 20 µg/mL | EC50 [11]: 18.3 µg/mL (≈ 30.8 µM)

Compound: CCCCCC(O)C(O)CCCCCC[C@H](O)[C@@H]1CC[C@H](CCCCCCCCCC[C@H](O)CC2=C[C@H](C)OC2=O)O1 (stereo partly specified) [MURICIN B]
EC50 [1]: > 20 µg/mL | EC50 [2]: 15.5 µg/mL (≈ 26 µM) | EC50 [4]: > 20 µg/mL | EC50 [5]: > 20 µg/mL | NA [13]: inactive | EC50 [6]: > 20 µg/mL | Inhibition [7]: 26% | EC50 [14]: > 20 µg/mL | EC50 [9]: 520 ng/mL (≈ 0.871 µM) | EC50 [10]: > 20 µg/mL | EC50 [11]: > 20 µg/mL

Compound: CCCCCCCC/C=C\CC[C@H](O)[C@@H]1CC[C@@H]([C@H](O)CCCCC(O)CCCCCC(O)CC2=C[C@H](C)OC2=O)O1 (stereo partly specified)
EC50 [1]: 17.5 µg/mL (≈ 29.4 µM) | EC50 [2]: 7.6 µg/mL (≈ 12.8 µM) | EC50 [4]: 15.3 µg/mL (≈ 25.7 µM) | EC50 [5]: 17 µg/mL (≈ 28.6 µM) | EC50 [6]: 14.4 µg/mL (≈ 24.2 µM) | Inhibition [7]: 40% | EC50 [14]: 17 µg/mL (≈ 28.6 µM) | EC50 [8]: 19 µg/mL (≈ 31.9 µM) | EC50 [9]: 930 ng/mL (≈ 1.56 µM) | EC50 [10]: 17 µg/mL (≈ 28.6 µM) | EC50 [11]: 13 µg/mL (≈ 21.9 µM)

Compound: CCCCCCCCCC[C@H](O)[C@H]1CC[C@H]([C@H]2CC[C@H]([C@H](O)CCCCCCCC[C@@H](O)CC3=C[C@H](C)OC3=O)O2)O1 [MOLVIZARIN]
EC50 [1]: 13.9 µg/mL (≈ 23.4 µM) | EC50 [15]: 8.7 µg/mL (≈ 14.6 µM) | EC50 [2]: 7.7 µg/mL (≈ 12.9 µM) | EC50 [4]: 12.9 µg/mL (≈ 21.7 µM) | EC50 [5]: 12.9 µg/mL (≈ 21.7 µM) | EC50 [6]: 14.9 µg/mL (≈ 25 µM) | EC50 [14]: 16.4 µg/mL (≈ 27.6 µM) | EC50 [8]: 16.4 µg/mL (≈ 27.6 µM) | EC50 [9]: 0.005 ng/mL (≈ 8.41e-06 µM) | EC50 [10]: 9.9 µg/mL (≈ 16.6 µM) | EC50 [11]: 10 µg/mL (≈ 16.8 µM)

Compound: CCCCCC[C@H](O)CCC[C@H](O)[C@H]1CC[C@H]([C@H]2CC[C@H]([C@H](O)CCCCCCCCCCCCC3=C[C@H](C)OC3=O)O2)O1 [SQUAMOCIN]
EC50 [1]: 12 µg/mL (≈ 19.3 µM) | EC50 [15]: 7 µg/mL (≈ 11.2 µM) | EC50 [2]: 6 µg/mL (≈ 9.63 µM) | EC50 [4]: 11.1 µg/mL (≈ 17.8 µM) | EC50 [5]: 9.3 µg/mL (≈ 14.9 µM) | EC50 [6]: 9.8 µg/mL (≈ 15.7 µM) | EC50 [14]: 16.5 µg/mL (≈ 26.5 µM) | EC50 [8]: 13.5 µg/mL (≈ 21.7 µM) | EC50 [9]: 0.32 ng/mL (≈ 0.000514 µM) | EC50 [10]: 8.5 µg/mL (≈ 13.6 µM) | EC50 [11]: 8.1 µg/mL (≈ 13 µM)

Compound: CCCCCC(O)C(O)CCCCCC[C@@H](O)[C@H]1CC[C@H](CCCCCCCCCC[C@@H](O)CC2=C[C@H](C)OC2=O)O1 (stereo partly specified) [MURICIN A]
EC50 [1]: 15 µg/mL (≈ 25.1 µM) | EC50 [15]: 8.2 µg/mL (≈ 13.7 µM) | EC50 [2]: 6 µg/mL (≈ 10.1 µM) | EC50 [4]: 14.1 µg/mL (≈ 23.6 µM) | EC50 [5]: 16.8 µg/mL (≈ 28.1 µM) | EC50 [6]: 15 µg/mL (≈ 25.1 µM) | EC50 [14]: 18 µg/mL (≈ 30.2 µM) | EC50 [8]: > 20 µg/mL | EC50 [9]: 330 ng/mL (≈ 0.553 µM) | EC50 [10]: 18.4 µg/mL (≈ 30.8 µM) | EC50 [11]: 12.8 µg/mL (≈ 21.4 µM)
